Data reported in PMC5196489 (International Journal for Parasitology: Drugs and Drug …, 2016).
Entries after “also recorded” stand apart in the source; their conditions may differ.

Columns and labels:
[1] = target: T1, Sm.5HTRL (Schistosoma mansoni, UniProt A0A173FEI8); test: cAMP biosensor; type: cell-based; conditions: for block of Sm.5HTRL dependent cAMP generation in vitro: Fig. 1; for IC50: read-out: IC50 Sm.5HTRL, inhibition of 5-HT (0.8 μM) evoked cAMP generation, HEK293 cells co-transfected with 22-F cAMP biosensor, IBMX 200 μM
T1 sequence (A0A173FEI8 1-547): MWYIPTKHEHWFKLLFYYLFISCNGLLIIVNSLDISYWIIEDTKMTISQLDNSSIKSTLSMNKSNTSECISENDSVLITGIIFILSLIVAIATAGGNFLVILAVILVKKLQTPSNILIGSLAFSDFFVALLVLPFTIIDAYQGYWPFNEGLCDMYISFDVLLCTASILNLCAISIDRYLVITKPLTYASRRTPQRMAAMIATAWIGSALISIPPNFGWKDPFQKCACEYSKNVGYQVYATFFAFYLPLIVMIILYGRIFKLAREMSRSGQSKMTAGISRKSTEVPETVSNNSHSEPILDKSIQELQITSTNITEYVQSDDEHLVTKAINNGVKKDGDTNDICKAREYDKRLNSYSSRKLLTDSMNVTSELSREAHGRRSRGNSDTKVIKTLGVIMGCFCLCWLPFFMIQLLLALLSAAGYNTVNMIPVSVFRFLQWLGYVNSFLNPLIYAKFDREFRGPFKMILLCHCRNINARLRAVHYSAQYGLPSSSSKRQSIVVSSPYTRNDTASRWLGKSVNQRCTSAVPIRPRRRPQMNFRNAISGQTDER

[2] = test system: human 5-HT7 receptor (Hs.5HT7R); conditions: ref Farrell et al., 2016; cited from earlier work
[3] = test system: larval schistosomules; test: Schistosomule mobility; type: cell-based, Schistosoma mansoni; conditions: for IC50: Schistosoma mansoni, 0.5 h, read-out: IC50 schistosomule
Outline: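 S. mansoni PR-1 cercariae mechanically transformed, tails removed on Percoll, kept in modified Basch medium without serotonin (37 °C, 5% CO2); about 200 per 0.5 mL well. Basal movement recorded first, then 5-HT (10 μM), then rising doses of test compound added at 20x. Incubated 30 min before a 1 min video. Mobility scored as body-length deviations >20% from the mean per minute.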

[4] = test system: adult S. mansoni; test: Adult schistosome mobility assay; type: cell-based, Schistosoma mansoni
[5] = test system: larval schistosomules; conditions: ref Chan et al., 2014; cited from earlier work
[6] = target: T1, Sm.5HTRL; conditions: chemical screening data; ref Chan et al., 2016b; cited from earlier work

Structure (SMILES): COc1cc2c3c(c1OC)-c1ccccc1C[C@H]3N(C)CC2 [Nuciferine, (−)nuciferine]
- block of Sm.5HTRL dependent cAMP generation in vitro [1]: completely blocked
- IC50 [1]: 0.24 ± 0.04 µM
- action at the human 5-HT7 receptor [2]: inverse agonist
- inhibition of larval contractions / schistosomule motility ([3]; 5-HT 10 μM plus increasing doses of aporphine, Fig. 2): particularly effective at inhibiting larval contractions
- IC50 [3]: 0.62 ± 0.22 µM
- effect on basal motility ([4]; female adult worms, drug 10 μM, 2 h, p < 0.01 versus p < 0.05): more effective than the other ligands
- effect on 5-HT stimulated motility ([4]; male adult worms, increasing 5-HT (≤1 mM)): no 5-HT stimulated motility even at the highest 5-HT doses; also recorded: nuciferine action not reversed by 5-HT

Structure (SMILES): CN1CCc2cccc3c2[C@H]1Cc1ccc(O)c(O)c1-3 [Apomorphine, R-(−)-apomorphine, reference compound]
- effect on schistosomule contractility [5]: inhibits schistosomule contractility
- IC50 [1]: 15.2 ± 3.3 µM
- IC50 [3]: 24.2 ± 15.1 µM

Structure (SMILES): CC(C)C[C@H]1C(=O)N2CCC[C@H]2[C@]2(O)O[C@](NC(=O)[C@@H]3C=C4c5cccc6[nH]c(Br)c(c56)C[C@H]4N(C)C3)(C(C)C)C(=O)N12 [bromocriptine]
- inhibition at Sm.5HTRL [6]: potent, and long lasting inhibition

Structure (SMILES): COc1ccc2c(c1O)-c1c3c(cc4c1[C@H](C2)N(C)CC4)OCO3 [Bulbocapnine, (+)-Bulbocapnine]
- IC50 [1]: 15.2 ± 2.5 µM
- IC50 [3]: 76.1 ± 17.8 µM

Structure (SMILES): NCCc1c[nH]c2ccc(O)cc12 [5-HT, 5-hydroxytryptamine, reference compound]
- increase in schistosomule contractility ([3]; 5-HT 10 μM versus basal movement in media lacking 5-HT): 3–5 fold
- effect of 5-HT on adult worm movement ([4]; control worms, Fig. 4C&D): stimulated movement, most evident in female worms

Structure (SMILES): COc1cc2c(cc1O)C[C@H]1c3c(cc(O)c(OC)c3-2)CCN1C [Boldine, (+)boldine]
- block of Sm.5HTRL dependent cAMP generation in vitro [1]: completely blocked
- IC50 [1]: 1.1 ± 0.1 µM
- IC50 [3]: 2.5 ± 1.4 µM
- effect on 5-HT stimulated motility ([4]; female adult worms, increasing 5-HT): high doses of 5-HT were competent at restoring motility

Structure (SMILES): CSc1ccc2c(c1)C(N1CCN(C)CC1)Cc1ccccc1S2 (centres unmarked) [methiothepin, reference compound]
- effect on 5-HT stimulated schistosomule contractility ([3]; 5-HT 10 μM plus methiothepin 10 μM, Fig. 2A): reversed this effect
